Results published in ChEMBL document CHEMBL2331410, “Synthesis and Pharmacological Characterization of Two Novel, Brain Penetrating P2X7 Antagonists” (ACS Med Chem Lett, 2013).
Converted amounts (≈) assume the structure as drawn. The source made the active and inactive calls. The rule behind the calls is not given here.

What was measured:
[1] = target: T1, P2X purinoceptor 7 (Homo sapiens, UniProt Q99572); test: Antagonist activity at P2X7 receptor in human whole blood assessed as inhibition of BzATP-induced IL1beta release incubated 30 mins prior to BzATP-challenge measured after 1.5 hrs by ELISA
T1 sequence (Q99572 whole entry): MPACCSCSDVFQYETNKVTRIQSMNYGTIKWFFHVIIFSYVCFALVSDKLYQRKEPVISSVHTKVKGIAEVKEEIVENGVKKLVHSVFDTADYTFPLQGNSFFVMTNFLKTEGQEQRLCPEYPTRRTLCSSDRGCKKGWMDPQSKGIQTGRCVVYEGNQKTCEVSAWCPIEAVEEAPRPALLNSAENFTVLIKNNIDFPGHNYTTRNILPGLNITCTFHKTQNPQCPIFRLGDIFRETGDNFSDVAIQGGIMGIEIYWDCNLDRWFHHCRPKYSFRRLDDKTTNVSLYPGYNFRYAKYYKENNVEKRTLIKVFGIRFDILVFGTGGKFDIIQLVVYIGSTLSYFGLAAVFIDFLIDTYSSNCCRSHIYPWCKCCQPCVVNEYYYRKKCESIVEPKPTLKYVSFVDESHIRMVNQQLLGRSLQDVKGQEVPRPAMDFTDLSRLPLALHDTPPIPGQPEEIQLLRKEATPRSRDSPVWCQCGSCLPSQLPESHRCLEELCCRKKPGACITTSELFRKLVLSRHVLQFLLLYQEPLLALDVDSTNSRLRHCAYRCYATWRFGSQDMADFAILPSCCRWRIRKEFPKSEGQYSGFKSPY

[2] = Extraction ratio in mouse liver microsomes at 1 uM by LC/MS/MS analysis; assay type: ADME, Microsome; conditions: read-out: ERH
[3] = target: T1, P2X purinoceptor 7; test: Antagonist activity at human recombinant P2X7 receptor expressed in human 1321N1 cells assessed as inhibition of BzATP-induced Ca2+ flux after 30 mins by FLIPR assay; assay type: cell-based
[4] = Plasma protein binding in human by equilibrium dialysis method; assay type: ADME, cell-free; conditions: read-out: PPB (converted)
[5] = target: Sodium-dependent serotonin transporter (Rattus norvegicus, UniProt P31652); test: Displacement of [3H]-Citalopram from SERT in rat brain after 60 mins by scintillation counting analysis; assay type: tissue-based
[6] = species: Rattus norvegicus; test: Inhibition of rat nACHR at 1 uM relative to control
[7] = target: T1, P2X purinoceptor 7; test: Antagonist activity at P2X7 receptor in human PBMC assessed as inhibition of BzATP-induced IL1beta release incubated 30 mins prior to BzATP-challenge measured after 1.5 hrs by ELISA
[8] = target: T2, P2X purinoceptor 7 (Rattus norvegicus, UniProt Q64663); test: Antagonist activity at rat P2X7 receptor by radioligand binding assay
T2 sequence (Q64663 whole entry): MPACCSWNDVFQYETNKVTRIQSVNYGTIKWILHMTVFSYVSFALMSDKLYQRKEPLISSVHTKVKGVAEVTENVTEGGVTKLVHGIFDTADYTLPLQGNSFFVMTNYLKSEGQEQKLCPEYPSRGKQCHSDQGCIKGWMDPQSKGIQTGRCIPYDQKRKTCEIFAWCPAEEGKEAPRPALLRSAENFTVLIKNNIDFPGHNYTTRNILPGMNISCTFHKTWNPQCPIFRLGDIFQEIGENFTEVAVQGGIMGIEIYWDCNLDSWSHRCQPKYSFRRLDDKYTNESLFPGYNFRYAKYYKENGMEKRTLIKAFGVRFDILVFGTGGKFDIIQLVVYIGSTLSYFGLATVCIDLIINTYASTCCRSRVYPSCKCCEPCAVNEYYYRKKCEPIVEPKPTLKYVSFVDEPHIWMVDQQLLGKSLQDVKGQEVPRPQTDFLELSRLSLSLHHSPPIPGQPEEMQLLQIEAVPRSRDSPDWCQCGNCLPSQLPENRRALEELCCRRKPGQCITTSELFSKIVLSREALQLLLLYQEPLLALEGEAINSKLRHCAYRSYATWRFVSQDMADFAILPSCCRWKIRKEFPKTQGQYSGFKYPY

[9] = target: T3, Substance-K receptor (Homo sapiens) (UniProt P21452); test: Inhibition of human NK2 receptor at 1 uM relative to control
T3 sequence (whole entry): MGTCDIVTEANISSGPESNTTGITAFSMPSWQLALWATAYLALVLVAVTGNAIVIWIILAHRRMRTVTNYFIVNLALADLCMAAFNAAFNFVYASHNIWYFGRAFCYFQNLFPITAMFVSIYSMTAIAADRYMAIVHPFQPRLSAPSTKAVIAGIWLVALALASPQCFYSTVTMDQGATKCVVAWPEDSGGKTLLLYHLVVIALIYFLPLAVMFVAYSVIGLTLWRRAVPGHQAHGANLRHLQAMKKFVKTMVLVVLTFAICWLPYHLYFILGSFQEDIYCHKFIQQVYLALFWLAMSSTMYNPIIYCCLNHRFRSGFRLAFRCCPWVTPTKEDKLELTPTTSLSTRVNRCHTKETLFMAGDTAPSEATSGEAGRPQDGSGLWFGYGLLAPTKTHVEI

[10] = Solubility of the compound at pH 7; assay type: physicochemical; conditions: buffer
[11] = Apparent permeability from basolateral to apical side in human Caco2 cells at 1 uM after […] by LC/MS/MS analysis; assay type: ADME, cell-based; conditions: Caco-2
[12] = target: T4, Sodium-dependent dopamine transporter (Homo sapiens, UniProt Q01959); test: Inhibition of human dopamine transporter
[13] = Extraction ratio in rat liver microsomes at 1 uM by LC/MS/MS analysis; assay type: ADME, Microsome; conditions: read-out: ERH
[14] = Apparent permeability from apical to basolateral side in human Caco2 cells at 1 uM after 60 mins by LC/MS/MS analysis; assay type: ADME, cell-based; conditions: Caco-2
[15] = system: Rattus norvegicus; test: Ex-vivo P2X7 receptor occupancy in Sprague-Dawley rat brain assessed as inhibition of [3H]A804598 binding at 10 mg/kg, sc by autoradiographic analysis; assay type: functional, organism-based; design: dose 10 mg/kg
How it was run: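 Single subcutaneous dose given to rats; P2X7 occupancy in brain was assessed ex vivo by autoradiography at several times after dosing, with plasma and brain drug levels measured in parallel. n = 3 per time point, mean ± SEM.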

[16] = target: T4, Sodium-dependent dopamine transporter; test: Inhibition of human dopamine transporter at 1 uM relative to control
[17] = Protein binding in rat brain; assay type: ADME, tissue-based; conditions: brain tissue, read-out: PB (converted)
[18] = Extraction ratio in human liver microsomes at 1 uM by LC/MS/MS analysis; assay type: ADME, Microsome; conditions: read-out: ERH
[19] = system: Rattus norvegicus; test: Ex-vivo P2X7 receptor occupancy in sc dosed Sprague-Dawley rat brain assessed as inhibition of [3H]A804598 binding after 120 mins by autoradiographic analysis; assay type: functional
[20] = species: Rattus norvegicus; test: Ex-vivo SERT occupancy in Sprague-Dawley rat by autoradiographic analysis; assay type: functional
[21] = target: T5, P2X purinoceptor 7 (Mus musculus, UniProt Q9Z1M0); test: Antagonist activity at mouse P2X7 receptor assessed as inhibition of ATP-induced Ca2+ flux by FLIPR assay
T5 sequence (Q9Z1M0 whole entry): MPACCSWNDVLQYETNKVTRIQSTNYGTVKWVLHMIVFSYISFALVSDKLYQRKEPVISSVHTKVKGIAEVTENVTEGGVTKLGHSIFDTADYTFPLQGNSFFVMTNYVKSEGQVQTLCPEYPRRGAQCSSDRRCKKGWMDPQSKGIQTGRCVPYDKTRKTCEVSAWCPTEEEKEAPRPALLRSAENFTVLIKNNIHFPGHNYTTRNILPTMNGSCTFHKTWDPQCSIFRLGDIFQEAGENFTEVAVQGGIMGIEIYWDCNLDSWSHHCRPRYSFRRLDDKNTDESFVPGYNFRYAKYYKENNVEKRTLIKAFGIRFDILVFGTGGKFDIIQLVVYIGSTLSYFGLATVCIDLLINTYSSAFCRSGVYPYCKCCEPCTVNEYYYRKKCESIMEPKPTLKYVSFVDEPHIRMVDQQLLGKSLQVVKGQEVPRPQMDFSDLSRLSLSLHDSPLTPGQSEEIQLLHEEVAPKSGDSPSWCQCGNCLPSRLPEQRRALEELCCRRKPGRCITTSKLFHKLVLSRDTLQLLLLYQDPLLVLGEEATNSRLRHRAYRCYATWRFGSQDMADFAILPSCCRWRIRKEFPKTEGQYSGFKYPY

[22] = Solubility of the compound at pH 2; assay type: physicochemical; conditions: buffer
[23] = Inhibition of rat nACHR
[24] = target: T1, P2X purinoceptor 7; test: Displacement of [3H]-A804598 from human recombinant P2X7 receptor expressed in human 1321N1 cell membranes after 1 hr by […]
[25] = Plasma protein binding in rat by equilibrium dialysis method; assay type: ADME, cell-free; conditions: read-out: PPB (converted)
[26] = target: Sodium-dependent serotonin transporter (Homo sapiens, UniProt P31645); test: Displacement of [3H]-Citalopram from human SERT expressed in human HEK293 cells after 1 hr by scintillation counting analysis; assay type: cell-based
[27] = target: T2, P2X purinoceptor 7; test: Antagonist activity at rat P2X7 receptor assessed as inhibition of ATP-induced Ca2+ flux by FLIPR assay
[28] = system: Rattus norvegicus; test: Ex-vivo P2X7 receptor occupancy in Sprague-Dawley rat brain assessed as inhibition of [3H]A804598 binding at 30 mg/kg, sc after 2 hrs by autoradiographic analysis relative to control; assay type: functional; conditions: route subcutaneous
How it was run: (§1)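 Rat brain P2X7 occupancy by ex vivo autoradiography after one 30 mg/kg subcutaneous dose, followed over time. Plasma and brain drug levels were measured at the same time points. n = 3 per time point, mean ± SEM.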

[29] = system: Rattus norvegicus; test: Ex-vivo P2X7 receptor occupancy in Sprague-Dawley rat brain assessed as inhibition of [3H]A804598 binding at 30 mg/kg, sc by autoradiographic analysis; assay type: functional, organism-based; design: dose 30 mg/kg; how it was run: as §1
[30] = system: Rattus norvegicus; test: Ex-vivo P2X7 receptor occupancy in sc dosed Sprague-Dawley rat brain assessed as inhibition of [3H]A804598 binding after 15 mins by autoradiographic analysis; assay type: functional

T4 sequence (Q01959 whole entry): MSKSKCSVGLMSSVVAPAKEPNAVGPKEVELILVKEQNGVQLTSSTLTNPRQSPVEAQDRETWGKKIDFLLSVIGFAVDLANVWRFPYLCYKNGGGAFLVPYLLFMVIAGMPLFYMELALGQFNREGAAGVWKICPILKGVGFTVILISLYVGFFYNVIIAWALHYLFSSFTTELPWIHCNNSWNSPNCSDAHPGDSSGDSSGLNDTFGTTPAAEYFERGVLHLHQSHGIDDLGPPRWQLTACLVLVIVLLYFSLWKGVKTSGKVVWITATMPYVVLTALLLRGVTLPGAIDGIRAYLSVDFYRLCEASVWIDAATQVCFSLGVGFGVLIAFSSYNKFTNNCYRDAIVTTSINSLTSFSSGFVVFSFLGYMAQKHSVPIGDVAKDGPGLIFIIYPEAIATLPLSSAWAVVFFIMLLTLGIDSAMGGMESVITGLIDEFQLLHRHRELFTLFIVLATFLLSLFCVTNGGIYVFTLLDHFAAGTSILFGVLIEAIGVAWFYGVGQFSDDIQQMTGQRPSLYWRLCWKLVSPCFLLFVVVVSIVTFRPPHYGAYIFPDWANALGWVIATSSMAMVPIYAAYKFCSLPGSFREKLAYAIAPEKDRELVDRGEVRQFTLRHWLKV
Sodium-dependent serotonin transporter (Rattus norvegicus, UniProt P31652), sequence (P31652 whole entry): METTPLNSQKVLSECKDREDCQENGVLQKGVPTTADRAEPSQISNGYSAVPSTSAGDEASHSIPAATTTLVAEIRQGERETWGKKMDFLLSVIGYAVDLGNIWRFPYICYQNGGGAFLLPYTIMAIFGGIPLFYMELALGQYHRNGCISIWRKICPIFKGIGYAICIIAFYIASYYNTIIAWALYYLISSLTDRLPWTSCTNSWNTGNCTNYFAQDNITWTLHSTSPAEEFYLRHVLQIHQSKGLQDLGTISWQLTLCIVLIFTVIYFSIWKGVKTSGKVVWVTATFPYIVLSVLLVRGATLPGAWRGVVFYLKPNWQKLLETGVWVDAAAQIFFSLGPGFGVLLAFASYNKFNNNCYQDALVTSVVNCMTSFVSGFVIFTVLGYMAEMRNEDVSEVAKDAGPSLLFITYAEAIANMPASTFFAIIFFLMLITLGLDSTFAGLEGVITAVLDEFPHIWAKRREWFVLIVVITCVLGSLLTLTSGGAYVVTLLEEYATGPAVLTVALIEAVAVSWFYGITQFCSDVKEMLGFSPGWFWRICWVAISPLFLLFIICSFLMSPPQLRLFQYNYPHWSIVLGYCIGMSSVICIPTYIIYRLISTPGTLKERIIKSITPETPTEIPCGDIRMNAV
Sodium-dependent serotonin transporter (Homo sapiens, UniProt P31645), sequence (P31645 whole entry): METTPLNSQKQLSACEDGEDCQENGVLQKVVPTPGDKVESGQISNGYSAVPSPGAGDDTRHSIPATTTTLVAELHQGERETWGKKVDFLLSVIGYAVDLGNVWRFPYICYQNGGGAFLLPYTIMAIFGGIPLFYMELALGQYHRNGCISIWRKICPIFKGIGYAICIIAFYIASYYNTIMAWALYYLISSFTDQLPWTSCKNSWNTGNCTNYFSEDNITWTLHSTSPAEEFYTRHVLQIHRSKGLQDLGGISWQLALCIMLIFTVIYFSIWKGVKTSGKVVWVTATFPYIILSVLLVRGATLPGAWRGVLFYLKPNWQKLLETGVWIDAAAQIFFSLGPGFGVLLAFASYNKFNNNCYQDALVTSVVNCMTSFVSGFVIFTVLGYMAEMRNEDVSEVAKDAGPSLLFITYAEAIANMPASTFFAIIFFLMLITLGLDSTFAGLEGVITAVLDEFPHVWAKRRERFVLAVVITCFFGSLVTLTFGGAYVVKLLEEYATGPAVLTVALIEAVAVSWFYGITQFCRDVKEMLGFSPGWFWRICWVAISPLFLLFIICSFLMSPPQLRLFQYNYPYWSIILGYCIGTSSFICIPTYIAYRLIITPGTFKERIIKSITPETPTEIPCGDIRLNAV

Row | Compound | IC50 [1] [nM] | hepatic extraction ratio at 1 µM [2] | fraction unbound [4] | Ki [5] [nM] | IC50 [7] [nM] | Ki [8] [nM] | solubility [10] [µM] | hepatic extraction ratio at 1 µM [13] | fraction unbound [17] | hepatic extraction ratio at 1 µM [18] | IC50 [21] [nM] | solubility [22] [µM] | Ki [24] [nM] | fraction unbound [25] | IC50 [27] [nM] | further results
1 | CN1CCc2c(cccc2C(=O)NCC2(N3CCN(c4ccccc4)CC3)CCCCC2)C1 | 200 | 0.9 | 0.165 | 20 | 39.8 | 0.794 | 90 (≈ 40.2 µg/mL) | 0.86 | 0.024 | 0.9 | 79.4 | 95 (≈ 42.4 µg/mL) | 12.6 | 0.044 | 15.8 | IC50 [3]: 20 nM; inhibition [6]: 54%; inhibition [9]: 68%; Papp B→A at 1 µM [11]: 2.1 ×10⁻⁶ cm/s; IC50 [12]: 290 nM; Papp A→B at 1 h, 1 µM [14]: 11 ×10⁻⁶ cm/s; Activity [15]: Active; inhibition [16]: 93%; ED50 [19]: 0.3 mg/kg; ED50 [20]: 24 mg/kg; IC50 [23]: 910 nM; Ki [26]: 15.8 nM
2 | O=C(NCC1(N2CCN(c3ccccc3)CC2)CCOCC1)c1cccnc1Sc1ccccc1 | 200 | > 0.93 | 0.022 | 3160 | 25.1 | 2 | 31 (≈ 15.1 µg/mL) | > 0.92 | 0.017 | > 0.95 | 31.6 | 400 (≈ 195 µg/mL) | 12.6 | 0.029 | 63.1 | Occ [28]: >50%; Activity [29]: Active; ED50 [30]: 2.5 mg/kg
